The values that follow come from ChEMBL document CHEMBL1130122, “Synthesis, biological evaluation, and structure-activity relationships of 3-acylindole-2-carboxylic acids as inhibitors of the cytosolic phospholipase A2” (J Med Chem, 1997).

The species entered for test [1] is Bos taurus. Nature of the test: The cell lytic potency at a compound concentration of 33 uM in bovine platelets was determined. The test is classed as functional. An outline of the steps:
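Turbidimetric lysis assay in bovine platelets. ETYA, then compound or DMSO solvent, then platelet suspension and CaCl2 at 37 °C. The suspension was diluted with PBS and absorbance read at 800 nm; lysis lowers absorbance. Platelets were stored at +4 °C and used within 36 h of isolation.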

In test [2] the target is T1, Cytosolic phospholipase A2 (Bos taurus, UniProt A4IFJ5).
T1 sequence (A4IFJ5 whole entry): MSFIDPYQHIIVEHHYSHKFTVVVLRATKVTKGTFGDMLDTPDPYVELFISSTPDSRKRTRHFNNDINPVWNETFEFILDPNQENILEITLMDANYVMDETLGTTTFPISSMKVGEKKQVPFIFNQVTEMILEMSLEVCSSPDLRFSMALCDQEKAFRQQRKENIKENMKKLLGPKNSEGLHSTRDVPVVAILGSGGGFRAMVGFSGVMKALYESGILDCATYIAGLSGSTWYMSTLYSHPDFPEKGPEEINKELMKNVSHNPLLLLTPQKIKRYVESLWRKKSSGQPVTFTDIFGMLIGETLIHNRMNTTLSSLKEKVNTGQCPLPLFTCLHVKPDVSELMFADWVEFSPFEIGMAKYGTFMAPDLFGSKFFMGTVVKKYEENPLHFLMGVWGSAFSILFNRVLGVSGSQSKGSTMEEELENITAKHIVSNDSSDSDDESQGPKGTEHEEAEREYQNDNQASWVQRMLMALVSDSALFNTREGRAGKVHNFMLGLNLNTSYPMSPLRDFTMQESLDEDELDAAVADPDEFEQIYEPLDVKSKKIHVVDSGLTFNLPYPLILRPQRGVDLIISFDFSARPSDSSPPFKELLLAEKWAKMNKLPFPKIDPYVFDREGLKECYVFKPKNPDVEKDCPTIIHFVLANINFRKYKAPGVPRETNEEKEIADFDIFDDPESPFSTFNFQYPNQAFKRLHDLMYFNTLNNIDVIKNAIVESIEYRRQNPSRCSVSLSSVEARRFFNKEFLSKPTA
Nature of the test: Inhibitory activity against cPLA2 (cytosolic Phospholipase A2) by measuring the calcium ionophore A-23,187-induced arachidonic acid release from bovine platelets. The test is classed as functional. An outline of the steps:
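Intact bovine platelets stimulated with calcium ionophore A23187 in the presence of ETYA, which blocks arachidonic acid metabolism. Compound or solvent control was added to ETYA, then platelet suspension and CaCl2 at 37 °C. Released arachidonic acid was measured by HPLC/UV. IC50 was read graphically as the mean of at least two independent experiments. Platelets were stored at +4 °C and used within 36 h of isolation.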

Test [3] has as its system Cytosolic phospholipase A2 (Bos taurus). Nature of the test: Inhibitory activity against cPLA2 (cytosolic Phospholipase A2) by measuring the calcium ionophore A-23,187-induced arachidonic acid release from bovine platelets; Not active at highest conc tested 33 uM.
For test [4] the test system is unchanged. Nature of the test: Inhibitory activity against cPLA2 (cytosolic Phospholipase A2) by measuring the calcium ionophore A-23,187-induced arachidonic acid release from bovine platelets at a compound conc of 33 uM.

As a reminder, the IC50 is the point on the concentration scale where inhibition reaches its midpoint. One may read the inhibition as the drop in the measured response relative to a control, in per cent.

In test [1], `CCCCCCCCCCCCCCCCCC(=O)c1c(C(=O)O)n(CCCCCCCC)c2ccccc12` showed a Lysis of 0%.

With `CCCCCCCCCCOc1ccc(CC(=O)c2c(C(=O)O)n(C)c3ccccc23)cc1`, the IC50 in test [2] is 7 µM. In addition, in test [1], the Lysis was determined as 38%.

As to `CCCCCCCCCCCC(=O)c1c(C(=O)O)n(Cc2ccc(CCC(=O)O)cc2)c2ccccc12`, in test [2], the IC50 came to 4 µM. Also, the Lysis in test [1] is given as 0%.

Take `CCCCCCCCCCCCCCCCCC(=O)c1c(C(=O)O)n(CCCCCCCC(=O)O)c2ccccc12`: in test [2], the half-inhibitory concentration (IC50) worked out at 1.4 µM. This compound displayed a Lysis in test [1] of 69%.

For `CCCCCCCCCCCCCCCCCCc1c(C(=O)O)n(C)c2ccccc12`, in test [1], the Lysis worked out at 0%. The IC50 entry in test [3] is reported as “Not Active”.

On to `CCCCCCCCCCOc1ccccc1CC(=O)c1c(C(=O)O)n(C)c2ccccc12`, for which, in test [2], the IC50 is 7 µM. In addition, the Lysis in test [1] came out at 37%.

Take `CCCCCCCCCCCC(=O)c1c(C)c(C)n(C)c1C(=O)O`: the 50% inhibitory concentration (IC50) in test [2] worked out at 11 µM. In addition, the Lysis in test [1] is 0%.

`CCCCCCCCCCCC(=O)c1c(C(=O)O)n(Cc2ccc(/C=C/C(=O)O)cc2)c2ccccc12`: the IC50 in test [2] came out at 4.1 µM. For the same compound, the Lysis in test [1] came to 0%.

`CCCCCCCCCCCC(=O)c1c(C(=O)O)n(C)c2ccc(O)cc12`: the IC50 in test [2] was 10 µM. For the same compound, in test [1], the Lysis is given as 0%.

`CCCCCCCCCCCCCCCCCC(=O)c1c(CC(=O)O)[nH]c2ccccc12` showed a Lysis in test [1] of 0%. Further, the half-maximal inhibitory concentration (IC50) entry in test [3] was “Not Active”.

`CCCCCCCCCCCC(=O)c1c(C(=O)O)n(CCOc2cccc(CC(=O)O)c2)c2ccccc12` showed a Lysis in test [1] of 0%.

Turning to `CCCCCCCCCCCC(=O)c1c(C(=O)O)n(CC(=O)O)c2ccccc12`, in test [2], the half-inhibitory concentration (IC50) was greater than 33 µM. In test [1], this compound yielded a Lysis of 0%. In addition, the inhibition in test [4] turned out to be 39%.

For `CCCCCCCCCCCC(=O)c1c(C(=O)O)n(C)c2ccc(OC)cc12`, the concentration for half-maximal inhibition (IC50) in test [2] worked out at 8 µM. In test [1], the Lysis is 0%.

`CCCCCCCCCCCC(=O)c1c(C(=O)O)n(Cc2cccc(/C=C/C(=O)O)c2)c2ccccc12`: the half-maximal inhibitory concentration (IC50) in test [2] came out at 5.3 µM. The compound further had a Lysis in test [1] of 0%.

On to `CCCCCCCCCCCCCCCCCC(=O)c1c(C(=O)O)n(CCCCCC)c2ccccc12`, for which, in test [2], the IC50 came to 9 µM. This compound also registered a Lysis in test [1] of 27%.

Regarding `CCCCCCCCCCCC(=O)c1c(C(=O)O)n(CCCCCC(=O)O)c2ccccc12`, the IC50 in test [2] is 8 µM. The Lysis in test [1] was 0%.

For the compound `CCCCCCCCCCOc1cccc(CCC(=O)c2c(C(=O)O)n(C)c3ccccc23)c1`, in test [2], the IC50 is 11 µM. In test [1], this compound yielded a Lysis of 14%.

Turning to `CCCCCCCCCCCC(=O)c1c(C(=O)O)n(C)c2cccc(Cl)c12`, the IC50 in test [2] amounted to 9 µM. This compound showed a Lysis in test [1] of 50%.

For `CCCCCCCCCCCC(=O)c1c(C(=O)O)n(C)c2ccc(F)cc12`, in test [2], the IC50 was determined as 11 µM. Also, the Lysis in test [1] was determined as 0%.

Turning to `CCCCCCCCCCCCCCCCCC(=O)c1c(C(=O)O)n(C)c2ccccc12`, in test [2], the IC50 came to 8 µM. This compound also returned a Lysis in test [1] of 0%.

Consider `CCCCCCCCCCCCCCCCCC(=O)c1c(C(=O)O)n(CCCCCCC)c2ccccc12`, for which, in test [2], the IC50 was greater than 10 µM. Also, in test [1], the Lysis is reported as 16%.

With `CCCCCCCCCC(=O)c1c(C(=O)O)n(C)c2ccccc12`, the 50% inhibitory concentration (IC50) in test [2] is 18 µM. In test [1], this compound yielded a Lysis of 0%.

For `CCCCCCCCCCCC(=O)c1c(C(=O)O)n(C)c2ccc([N+](=O)[O-])cc12`, in test [2], the IC50 is 10 µM. The compound further showed a Lysis in test [1] of 10%.

In test [1], `CCCCCCCCCCCCCCCCCC(=O)c1c(CCC(=O)O)[nH]c2ccccc12` returned a Lysis of 0%. In test [3], the half-inhibitory concentration (IC50) entry was “Not Active”.

For `CCCCCCCCCCCC(=O)c1c(C(=O)O)n(CCOc2cccc(C(=O)O)c2)c2ccccc12`, in test [2], the half-maximal inhibitory concentration (IC50) was determined as 1.9 µM. The compound further registered a Lysis in test [1] of 0%.

As for `CCCCCCCCCCCC(=O)c1c(C(=O)O)n(CCCCCCCCC(=O)O)c2ccccc12`, the IC50 in test [2] amounted to 1.6 µM. In test [1], the Lysis is given as 0%.

For `CCCCCCCCCCOc1ccc(CCC(=O)c2c(C(=O)O)n(C)c3ccccc23)cc1`, in test [2], the IC50 stood at 10 µM. Besides, the Lysis in test [1] was determined as 0%.

As for `CCCCCCCCCCCC(=O)c1c(C(=O)O)n(C)c2ccc(Cl)cc12`, the IC50 in test [2] worked out at 8 µM. This compound also gave a Lysis in test [1] of 14%.

On to `CCCCCCCCCCOc1cccc(CC(=O)c2c(C(=O)O)n(C)c3ccccc23)c1`, for which the IC50 in test [2] turned out to be 10 µM. The compound also yielded a Lysis in test [1] of 21%.

For `CCCCCCCCCCCC(=O)c1c(C(=O)O)n(Cc2cccc(CCC(=O)O)c2)c2ccccc12`, the IC50 in test [2] turned out to be 4.3 µM. The compound also returned a Lysis in test [1] of 0%.

Take `CCCCCCCCCCCCOc1cccc(C(=O)c2c(C(=O)O)n(C)c3ccccc23)c1`: the 50% inhibitory concentration (IC50) in test [2] worked out at 7 µM. The Lysis in test [1] is reported as 26%.

`CCCCCCCCCCOc1ccccc1CCC(=O)c1c(C(=O)O)n(C)c2ccccc12`: in test [2], the IC50 was 34 µM. This compound also yielded a Lysis in test [1] of 34%.

As to `CCCCCCCCCCCC(=O)c1c(C(=O)O)n(C)c2cc(Cl)ccc12`, the IC50 in test [2] is 9 µM. In addition, the Lysis in test [1] is listed as 26%.

Turning to `CCCCC/C=C\C/C=C\C/C=C\C/C=C\CCCC(=O)C(F)(F)F` [ARACHIDONYL TRIFLUOROMETHYLKETONE], in test [2], the IC50 stood at 11 µM. In addition, the Lysis in test [1] turned out to be 31%.

As for `CCCCCCCCCCCC(=O)c1c(C(=O)O)n(CCOc2ccc(C(=O)O)cc2)c2ccccc12`, the half-inhibitory concentration (IC50) in test [2] came out at 0.5 µM. Besides, the Lysis in test [1] stood at 0%.

Consider `CCCCCCCCCCCCOc1ccccc1C(=O)c1c(C(=O)O)n(C)c2ccccc12`, for which the Lysis in test [1] came out at 60%.

For `CCCCCCCCCCCCCCCCCC(=O)c1c(C(=O)OCC)n(C)c2ccccc12`, in test [1], the Lysis is on record as 0%. Also, the IC50 entry in test [3] is listed as “Not Active”.

Turning to `CCCCCCCCCCCCCC(=O)c1c(C(=O)O)n(C)c2ccccc12`, in test [2], the IC50 came to 8 µM. The compound further showed a Lysis in test [1] of 0%.

For `CCCCCCCCCCCCCCCCCC(=O)c1c(CC(=O)O)n(C)c2ccccc12`, in test [2], the IC50 is greater than 33 µM. Besides, in test [1], the Lysis is given as 0%.

Regarding `CCCCCCCCCCCC(=O)c1c(C(=O)O)n(CCCCCCCCCCC(=O)O)c2ccccc12`, the IC50 in test [2] was determined as 1.4 µM. Also, in test [1], the Lysis was 0%.

Turning to `CCCCCCCC(=O)c1c(C(=O)O)n(C)c2ccccc12`, in test [2], the half-maximal inhibitory concentration (IC50) is greater than 33 µM. The compound also had a Lysis in test [1] of 0%. Besides, in test [4], the inhibition was 30%.

Turning to `CCCCCCCCCCCC(=O)c1c(C(=O)O)n(CCCCCCCC(=O)O)c2ccccc12`, the IC50 in test [2] amounted to 1.6 µM. In test [1], this compound gave a Lysis of 0%.

On to `CCCCCCCCCCCCCCCCNC(=O)C1CCCN1` (configuration not stated), for which the IC50 in test [2] was determined as 13 µM. In addition, the Lysis in test [1] stood at 0%.

As to `CCCCCCCCCCCCCCCCCC(=O)c1c(CCC(=O)O)n(C)c2ccccc12`, the Lysis in test [1] was 0%. Also, the IC50 entry in test [3] is “Not Active”.

On to `CCCCCCCCCCCCOc1ccc(C(=O)c2c(C(=O)O)n(C)c3ccccc23)cc1`, for which the IC50 in test [2] came out at 7 µM. The same compound displayed a Lysis in test [1] of 19%.

With `CCCCCCCCCCCC(=O)c1c(C(=O)O)n(C)c2ccccc12`, the half-maximal inhibitory concentration (IC50) in test [2] worked out at 8 µM. Also, the Lysis in test [1] is recorded as 0%.

Take `CCCCCCCCCCCC(=O)c1c(C(=O)O)n(CCCCCCC(=O)O)c2ccccc12`: in test [2], the IC50 amounted to 3 µM. In test [1], this compound returned a Lysis of 0%.

Regarding `CCCCCCCCCCCCCCCCCC(=O)c1c(C(=O)O)n(CCCCCCCCCCCC)c2ccccc12`, the Lysis in test [1] is recorded as 0%.

In turn, `CCCCCCCCCCCC(=O)c1c(C(=O)O)n(CCOc2ccc(CC(=O)O)cc2)c2ccccc12` yielded a Lysis in test [1] of 0%.

As to `CCCCCCCCCCCCCCCCCC(=O)c1c(C(=O)O)[nH]c2ccccc12`, the Lysis in test [1] stood at 0%. Moreover, the 50% inhibitory concentration (IC50) entry in test [3] is “Not Active”.
